Test [1] deals with Staphylococcus aureus. Nature of the test: Antibacterial activity against methicillin-sensitive Staphylococcus aureus after 24 hrs by broth micro dilution assay. Format: functional. Put shortly:
(§1)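 MIC read against vancomycin-sensitive staphylococci (MSSA, MRSA) and enterococci (VSE), plus vancomycin-resistant staphylococci (VISA) and enterococci (VRE).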

Test [2] concerns Staphylococcus aureus. Nature of the test: Antibacterial activity against methicillin-resistant Staphylococcus aureus ATCC 33591 after 24 hrs by broth micro dilution assay. The format is functional. The settings on record: ATCC 33591, 24 h. Summed up:
as §1

Test [3] relates to Enterococcus faecium. Nature of the test: Antibacterial activity against vancomycin-sensitive Enterococcus faecium after 24 hrs by broth micro dilution assay. Format: functional.
For test [4], the system named is Staphylococcus aureus. Nature of the test: Antibacterial activity against vancomycin-intermediate-resistant Staphylococcus aureus […] after 24 hrs by broth micro dilution assay. Format: functional. Summed up:
as §1

For test [5], the system named is Enterococcus faecium. Nature of the test: Antibacterial activity against vancomycin-resistant Enterococcus faecium ATCC 51559 after 24 hrs by broth micro dilution assay. Format: functional. As to conditions: ATCC 51559, 24 h. Put shortly:
as §1

Test [6] has as its system Staphylococcus aureus. Nature of the test: Bacteriostatic activity against methicillin-resistant Staphylococcus aureus ATCC 33591 at 2 to 4 uM measured within 6 hrs. The format is functional, organism-based.
The subject of test [7] is Staphylococcus aureus. Nature of the test: Bacteriostatic activity against methicillin-resistant Staphylococcus aureus ATCC 33591 at 2 to 4 uM measured after 6 hrs. Format: functional, organism-based.
Test [8] deals with Staphylococcus aureus. Nature of the test: Antibacterial activity against methicillin-resistant Staphylococcus aureus ATCC 33591 infected in human whole blood assessed as bacterial burden at 4 uM after 3 hrs (reference value: 7.0 log10 CFU/ml). The format is functional.
A short description of test [9]: Binding affinity to N,N'-diacetyl-Lys-D-Ala-D-Ala (unknown origin) by UV-difference spectroscopy. Put shortly:
(§2)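 Binding constants (Ka) measured by UV-difference spectroscopy with the model ligands N,N′-diacetyl-Lys-D-Ala-D-Ala (sensitive) and N,N′-diacetyl-Lys-D-Ala-D-Lac (resistant).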

Test [10] in a line: Binding affinity to N,N'-diacetyl-Lys-D-Ala-D-Lac (unknown origin) by UV-difference spectroscopy. Put shortly: as §2
Test [11] deals with Staphylococcus aureus. Nature of the test: Antibacterial activity against methicillin-resistant Staphylococcus aureus ATCC 33591 infected in human whole blood assessed as bacterial burden at 2 uM after 3 hrs (reference value: 7.0 log10 CFU/ml). The format is functional.
Test [12] concerns Enterococcus faecium. Nature of the test: Inhibition of peptidoglycan biosynthesis in vancomycin-resistant Enterococcus faecium ATCC 51559 assessed as accumulation of UDP-MurNAc-pp at 5 uM after 60 mins by mass spectrometric analysis. The format is functional, organism-based.
In test [13] the test system is Staphylococcus aureus. Nature of the test: Bactericidal activity against methicillin-resistant Staphylococcus aureus ATCC 33591 assessed as reduction in bacterial burden at 4 uM measured within 3 hrs by time-kill assay. Format: functional. Put shortly: (§3)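 Time-kill assay on MRSA starting near 8log₁₀ CFU/mL, with compound at 2 and 4 µM. Viable counts were taken over 24 h, including a 3 h point, with a detection limit of <50 CFU/mL.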

Test [14] concerns Staphylococcus aureus. Nature of the test: Bactericidal activity against methicillin-resistant Staphylococcus aureus ATCC 33591 assessed as reduction in bacterial burden at 4 uM measured within 24 hrs by time-kill assay. Format: functional, organism-based. Summed up:
as §3

The structures appear in SMILES notation. ≈ marks a conversion by molar mass, not a printed value. Calls of active or inactive are those of the source.

Results on eight compounds are retold here after ChEMBL document CHEMBL3734666, “Lipophilic vancomycin aglycon dimer with high activity against vancomycin-resistant bacteria” (2015).

As a reminder, the MIC is the smallest concentration in the dilution series that meets the test's criterion for growth inhibition. Low values mean a more susceptible organism, high ones a less susceptible organism.

Take `CN[C@H](CC(C)C)C(=O)N[C@H]1C(=O)N[C@@H](CC(N)=O)C(=O)N[C@H]2C(=O)N[C@H]3C(=O)N[C@H](C(=O)N[C@H](C(=O)NCCC[N+](C)(C)CCCCCCCC[N+](C)(C)CCCNC(=O)C(F)(F)F)c4cc(O)cc(O)c4-c4cc3ccc4O)[C@H](O)c3ccc(c(Cl)c3)Oc3cc2cc(c3O)Oc2ccc(cc2Cl)[C@H]1O`: the MIC in the test with Staphylococcus aureus [1] was 1 µM; in the test with Staphylococcus aureus [2], 1 µM; in the test on Enterococcus faecium [3], 0.2 µM; against Staphylococcus aureus [4], 0.5 µM; against Enterococcus faecium [5], over 100 µM.
Turning to `CN[C@@H](CC(C)C)C(=O)N[C@H]1C(=O)N[C@@H](CC(N)=O)C(=O)N[C@H]2C(=O)N[C@H]3C(=O)N[C@H](C(=O)N[C@@H](C(=O)O)c4cc(O)cc(O)c4-c4cc3ccc4O)[C@H](O)c3ccc(c(Cl)c3)Oc3cc2cc(c3O[C@H]2O[C@@H](CO)[C@H](O)[C@@H](O)[C@@H]2O[C@@H]2C[C@@](C)(N)[C@@H](O)[C@@H](C)O2)Oc2ccc(cc2Cl)[C@H]1O`, the result in the test on Staphylococcus aureus [6] was Active. In addition, in the test with Staphylococcus aureus [7], the outcome was inactive. The Activity in the test with Staphylococcus aureus [8] is recorded as 1 log10CFU/ml. In addition, the minimal inhibitory concentration (MIC) came out at 0.6 µM (≈ 0.87 µg/mL) against Staphylococcus aureus [1]; 0.7 µM (≈ 1.01 µg/mL) against Staphylococcus aureus [2]; 0.6 µM (≈ 0.87 µg/mL) against Enterococcus faecium [3]; 13 µM (≈ 18.8 µg/mL) in the test with Staphylococcus aureus [4]; 750 µM (≈ 1090 µg/mL) against Enterococcus faecium [5]. The Ka is 1 ×10⁵ /M in [9] and 5 ×10² /M in [10].
`CCCCCCCCN(CCCNC(=O)[C@H]1NC(=O)[C@H]2NC(=O)[C@H](NC(=O)[C@@H]3NC(=O)[C@H](CC(N)=O)NC(=O)[C@H](NC(=O)[C@@H](CC(C)C)NC)[C@H](O)c4ccc(c(Cl)c4)Oc4cc3cc(c4O)Oc3ccc(cc3Cl)[C@H]2O)c2ccc(O)c(c2)-c2c(O)cc(O)cc21)CCCNC(=O)C(F)(F)F`: the MIC was determined as 0.8 µM (≈ 1.17 µg/mL) with Staphylococcus aureus [1]; 1 µM (≈ 1.47 µg/mL) in the test on Staphylococcus aureus [2]; 0.4 µM (≈ 0.586 µg/mL) in the test on Enterococcus faecium [3]; 0.8 µM (≈ 1.17 µg/mL) with Staphylococcus aureus [4]; 6.5 µM (≈ 9.52 µg/mL) in the test with Enterococcus faecium [5].
Consider `CCCCCCCCN(CCCNC(=O)[C@H]1NC(=O)[C@@H]2NC(=O)[C@@H](NC(=O)[C@H]3NC(=O)[C@@H](CC(N)=O)NC(=O)[C@@H](NC(=O)[C@@H](CC(C)C)NC)[C@@H](O)c4ccc(c(Cl)c4)Oc4cc3cc(c4O)Oc3ccc(cc3Cl)[C@@H]2O)c2ccc(O)c(c2)-c2c(O)cc(O)cc21)CCCNC(=O)[C@@H]1NC(=O)[C@H]2NC(=O)[C@H](NC(=O)[C@@H]3NC(=O)[C@H](CC(N)=O)NC(=O)[C@H](NC(=O)[C@@H](CC(C)C)NC)[C@H](O)c4ccc(c(Cl)c4)Oc4cc3cc(c4O)Oc3ccc(cc3Cl)[C@H]2O)c2ccc(O)c(c2)-c2c(O)cc(O)cc21`, for which the Activity is 4.5 log10CFU/ml with Staphylococcus aureus [11] and 3 log10CFU/ml in the test with Staphylococcus aureus [13]. The minimal inhibitory concentration (MIC) in the test with Staphylococcus aureus [1] was found to be 0.6 µM (≈ 1.5 µg/mL); against Staphylococcus aureus [2], 0.6 µM (≈ 1.5 µg/mL); in the test on Enterococcus faecium [3] it was 0.5 µM (≈ 1.25 µg/mL); against Staphylococcus aureus [4], 0.6 µM (≈ 1.5 µg/mL); against Enterococcus faecium [5], 2.5 µM (≈ 6.24 µg/mL). Moreover, the values for the Ka in test [9] and in test [10] were 1 ×10⁵ /M and 5.7 ×10³ /M, respectively. Besides, the inhibition result in the test with Enterococcus faecium [12] was “Active”. Besides, in the test with Staphylococcus aureus [14], the outcome was Active.
For the compound `CN[C@H](CC(C)C)C(=O)N[C@@H]1C(=O)N[C@H](CC(N)=O)C(=O)N[C@@H]2C(=O)N[C@@H]3C(=O)N[C@@H](C(=O)N[C@H](C(=O)NCCC[N+](C)(C)CCCCCCCC[N+](C)(C)CCCNC(=O)[C@H]4NC(=O)[C@@H]5NC(=O)[C@@H](NC(=O)[C@H]6NC(=O)[C@@H](CC(N)=O)NC(=O)[C@@H](NC(=O)[C@@H](CC(C)C)NC)[C@@H](O)c7ccc(c(Cl)c7)Oc7cc6cc(c7O)Oc6ccc(cc6Cl)[C@@H]5O)c5ccc(O)c(c5)-c5c(O)cc(O)cc54)c4cc(O)cc(O)c4-c4cc3ccc4O)[C@@H](O)c3ccc(c(Cl)c3)Oc3cc2cc(c3O)Oc2ccc(cc2Cl)[C@@H]1O`, the MIC with Staphylococcus aureus [1] was 0.2 µM; with Staphylococcus aureus [2], 0.3 µM; in the test on Enterococcus faecium [3], 0.05 µM; against Staphylococcus aureus [4], 0.1 µM; against Enterococcus faecium [5], 48 µM.
The like results for `CN[C@H](CC(C)C)C(=O)N[C@H]1C(=O)N[C@@H](CC(N)=O)C(=O)N[C@H]2C(=O)N[C@H]3C(=O)N[C@H](C(=O)N[C@H](C(=O)NCCCCCCCCNC(=O)C(F)(F)F)c4cc(O)cc(O)c4-c4cc3ccc4O)[C@H](O)c3ccc(c(Cl)c3)Oc3cc2cc(c3O)Oc2ccc(cc2Cl)[C@H]1O` were, in that order, 1 µM (≈ 1.37 µg/mL), 2 µM (≈ 2.73 µg/mL), 0.6 µM (≈ 0.82 µg/mL), 0.6 µM (≈ 0.82 µg/mL) and 30.5 µM (≈ 41.7 µg/mL).
On the same counts, the results for `CN[C@H](CC(C)C)C(=O)N[C@H]1C(=O)N[C@@H](CC(N)=O)C(=O)N[C@H]2C(=O)N[C@H]3C(=O)N[C@H](C(=O)N[C@H](C(=O)O)c4cc(O)cc(O)c4-c4cc3ccc4O)[C@H](O)c3ccc(c(Cl)c3)Oc3cc2cc(c3O)Oc2ccc(cc2Cl)[C@H]1O` [VANCOMYCIN AGLYCON] are 1 µM (≈ 1.14 µg/mL), 1 µM (≈ 1.14 µg/mL), 1.8 µM (≈ 2.06 µg/mL), 4 µM (≈ 4.58 µg/mL) and over 100 µM.
Take `CN[C@H](CC(C)C)C(=O)N[C@@H]1C(=O)N[C@H](CC(N)=O)C(=O)N[C@@H]2C(=O)N[C@@H]3C(=O)N[C@@H](C(=O)N[C@H](C(=O)NCCCCCCCCNC(=O)[C@H]4NC(=O)[C@@H]5NC(=O)[C@@H](NC(=O)[C@H]6NC(=O)[C@@H](CC(N)=O)NC(=O)[C@@H](NC(=O)[C@@H](CC(C)C)NC)[C@@H](O)c7ccc(c(Cl)c7)Oc7cc6cc(c7O)Oc6ccc(cc6Cl)[C@@H]5O)c5ccc(O)c(c5)-c5c(O)cc(O)cc54)c4cc(O)cc(O)c4-c4cc3ccc4O)[C@@H](O)c3ccc(c(Cl)c3)Oc3cc2cc(c3O)Oc2ccc(cc2Cl)[C@@H]1O`: the minimal inhibitory concentration (MIC) was found to be 0.8 µM (≈ 1.92 µg/mL) against Staphylococcus aureus [1]; 0.6 µM (≈ 1.44 µg/mL) against Staphylococcus aureus [2]; 0.6 µM (≈ 1.44 µg/mL) in the test on Enterococcus faecium [3]; 0.2 µM (≈ 0.479 µg/mL) against Staphylococcus aureus [4]; 25.8 µM (≈ 61.8 µg/mL) against Enterococcus faecium [5].
